For assay [1], the target named is T1, Protein arginine N-methyltransferase 1 (Homo sapiens, UniProt Q99873). In words: Inhibition of human recombinant PRMT1-mediated arginine methylation at 10 uM using nonhistone protein Npl3 substrate by ELISA. Background: In an ELISA, binding on a coated surface is turned into a signal by an enzyme label.
Target sequence in this assay (Q99873 whole entry, looked up): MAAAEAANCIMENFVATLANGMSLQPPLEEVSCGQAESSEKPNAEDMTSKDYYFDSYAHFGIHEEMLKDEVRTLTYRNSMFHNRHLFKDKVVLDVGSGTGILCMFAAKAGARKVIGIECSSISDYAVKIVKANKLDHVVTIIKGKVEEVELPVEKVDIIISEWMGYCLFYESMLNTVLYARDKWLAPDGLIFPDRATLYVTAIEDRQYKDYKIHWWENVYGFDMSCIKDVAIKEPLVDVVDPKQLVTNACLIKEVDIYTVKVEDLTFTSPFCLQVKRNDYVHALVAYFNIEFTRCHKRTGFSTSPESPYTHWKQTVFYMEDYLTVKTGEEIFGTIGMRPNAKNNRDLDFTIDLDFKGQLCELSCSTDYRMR
Assay [2] has as its target T1, Protein arginine N-methyltransferase 1. In words: Inhibition of human recombinant PRMT1-mediated arginine methylation at 50 uM using nonhistone protein Npl3 substrate by ELISA.
Target sequence in this assay (Q99873 whole entry, looked up): as above
Assay [3] has the same target. In words: Inhibition of human recombinant PRMT1-mediated arginine methylation using nonhistone protein Npl3 substrate by ELISA.
Target sequence in this assay (Q99873 whole entry): as the sequence (Q99873 whole entry, looked up) above
The target in assay [4] is T2, Histone-arginine methyltransferase CARM1 (Mus musculus) (UniProt Q9WVG6).
T2 sequence (whole entry): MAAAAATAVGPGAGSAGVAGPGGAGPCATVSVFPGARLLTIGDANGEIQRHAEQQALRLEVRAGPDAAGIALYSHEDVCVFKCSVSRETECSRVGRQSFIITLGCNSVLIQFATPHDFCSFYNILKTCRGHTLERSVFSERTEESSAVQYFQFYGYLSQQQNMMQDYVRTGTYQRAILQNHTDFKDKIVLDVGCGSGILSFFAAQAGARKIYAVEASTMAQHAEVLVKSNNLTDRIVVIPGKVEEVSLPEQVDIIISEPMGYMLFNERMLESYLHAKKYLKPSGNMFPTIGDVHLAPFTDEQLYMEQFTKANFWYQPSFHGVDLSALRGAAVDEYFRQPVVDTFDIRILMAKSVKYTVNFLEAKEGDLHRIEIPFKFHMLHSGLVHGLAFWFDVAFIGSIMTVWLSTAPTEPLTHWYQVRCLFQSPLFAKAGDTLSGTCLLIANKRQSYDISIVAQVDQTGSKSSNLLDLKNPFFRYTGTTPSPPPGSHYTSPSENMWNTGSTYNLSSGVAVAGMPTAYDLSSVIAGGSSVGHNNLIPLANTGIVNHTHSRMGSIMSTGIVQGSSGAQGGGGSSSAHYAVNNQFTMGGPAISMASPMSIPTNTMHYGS
In words: Inhibition of mouse FLAG-tagged CARM1-mediated arginine methylation using histone H3(1-31) and [14C]-SAM at 0.01 to 2 mM. In short, it runs like this:
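Flag-CARM1 (mouse, baculovirus-expressed, 250 nM) with 20 μM recombinant histone H3 and 10 μg/mL BSA in 50 mM Tris-HCl, 0.2 M NaCl, 0.5 mM DTT, pH 8.0, preincubated with inhibitor (0.01–2 mM) 30 min at room temperature, centrifuged; started with 10 μM ¹⁴C-SAM, 15 min at 25 °C. SDS-PAGE, phosphorimager quantitation of H3 radioactivity.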

Assay [5] has as its target T3, Histone-lysine N-methyltransferase SETD7 (Homo sapiens) (UniProt Q8WTS6).
T3 sequence (whole entry): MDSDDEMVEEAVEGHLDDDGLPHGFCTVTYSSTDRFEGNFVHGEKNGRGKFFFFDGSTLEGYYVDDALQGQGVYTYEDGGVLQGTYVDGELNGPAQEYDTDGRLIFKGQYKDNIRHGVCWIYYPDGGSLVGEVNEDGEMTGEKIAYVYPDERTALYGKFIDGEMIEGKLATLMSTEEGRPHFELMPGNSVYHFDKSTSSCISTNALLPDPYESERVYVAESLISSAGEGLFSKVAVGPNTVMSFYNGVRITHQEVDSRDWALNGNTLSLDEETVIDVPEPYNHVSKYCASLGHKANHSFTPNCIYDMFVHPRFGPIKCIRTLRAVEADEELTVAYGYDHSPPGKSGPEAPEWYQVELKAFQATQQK
In words: Inhibition of methyl transferase activity of SET7/9 at 50 uM using biotinylated histone H3(1-21) substrate by In-vitro time resolved fluorescence immunosorbent methyltransferase assay. In short, it runs like this:
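Biotinylated human histone H3 peptide (aa 1-21, 20 pmol/well) bound to streptavidin plates. Recombinant human GST-Set7/9 preincubated with inhibitor (DMSO) 10 min at 30 °C, then transferred to wells; reaction started with SAM. Methylation detected with rabbit anti-methyl H3K4 antibody and europium-labelled anti-rabbit IgG, read by time-resolved fluorescence (340/615 nm) after enhancement solution.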

Assay [6] deals with LNCaP. In words: Inhibition of androgen dependent transcription in human LNCAP cells assessed as blockade of R1881-induced transcription at 25 uM by androgen derived MMTV-luciferase reporter gene assay. Format: functional, cell-based. In short, it runs like this:
(§1)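 LNCaP cells (2×10^5) grown in RPMI1640/10% FCS, switched to phenol-red-free RPMI1640 with 10% double-stripped FCS, transfected with 500 ng MMTV-Luc (androgen-driven) or TK-Luc (androgen-independent) reporter per well. Six hours later inhibitor or DMSO added, then overnight with or without 10^-10 M R1881; luciferase read. Three experiments in duplicate, mean + SD (n = 6).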

Assay [7] is described as follows: Growth inhibition of human MCF7a cells by MTS assay. The class given is functional.
Assay [8] concerns LNCaP. In words: Inhibition of androgen dependent FKBP5 gene transcription in human LNCAP cells by RT-PCR preincubated for 10 mins before 1 nM synthetic androgen R1881 addition. Format: functional, cell-based. In short, it runs like this: (§2)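 LNCaP cells washed with PBS, starved 24 h in phenol-red-free RPMI1640 with 0.5% double-stripped FCS, then treated with inhibitor or DMSO vehicle; 10 min later stimulated overnight with or without 10⁻⁹ M R1881. DNase I-treated Trizol RNA reverse transcribed; target mRNA quantified by SYBR green I quantitative PCR with ROX passive reference.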

Assay [9] has as its system LNCaP. In words: Inhibition of androgen dependent ELK4 gene transcription in human LNCAP cells by RT-PCR preincubated for 10 mins before 1 nM synthetic androgen R1881 addition. The class given is functional, cell-based. In short, it runs like this:
as §2

Assay [10] concerns LNCaP. In words: Inhibition of androgen dependent IGF1-R gene transcription in human LNCAP cells by RT-PCR preincubated for 10 mins before 1 nM synthetic androgen R1881 addition. Format: functional, cell-based. In short, it runs like this:
as §2

For assay [11], the system named is LNCaP. In words: Inhibition of androgen dependent MAF gene transcription in human LNCAP cells by RT-PCR preincubated for 10 mins before 1 nM synthetic androgen R1881 addition. Format: functional, cell-based. The essentials:
as §2

The test system of assay [12] is LNCaP. In words: Inhibition of androgen dependent NKX3.1 gene transcription in human LNCAP cells by RT-PCR preincubated for 10 mins before 1 nM synthetic androgen R1881 addition. Format: functional, cell-based. The essentials: as §2
Assay [13] relates to LNCaP. In words: Inhibition of androgen dependent transcription in human LNCAP cells assessed as blockade of R1881-induced transcription at 1 to 25 uM by androgen derived MMTV-luciferase reporter gene assay. Format: functional, cell-based. In short, it runs like this:
as §1
Background: A reporter such as luciferase makes a cellular process visible.

The subject of assay [14] is LNCaP. In words: Inhibition of androgen dependent […] gene transcription in human LNCAP cells by RT-PCR preincubated for 10 mins before 1 nM synthetic androgen R1881 addition. The class given is functional, cell-based. In short, it runs like this:
as §2

In assay [15] the test system is LNCaP. In words: Inhibition of thymidine kinase promoter dependent transcription in human LNCAP cells at 10 uM by androgen-nondependent thymidine kinase-luciferase reporter gene assay. Format: functional, cell-based. The essentials: as §1
Assay [16] deals with LNCaP. In words: Inhibition of thymidine kinase promoter dependent transcription in human LNCAP cells at 1 uM by androgen-nondependent thymidine kinase-luciferase reporter gene assay. Format: functional, cell-based. The essentials: as §1
For assay [17], the system named is LNCaP. In words: Inhibition of androgen dependent CXCR4 gene transcription in human LNCAP cells by RT-PCR preincubated for 10 mins before 1 nM synthetic androgen R1881 addition. The class given is functional, cell-based. In short, it runs like this:
as §2

The test system of assay [18] is LNCaP. In words: Inhibition of androgen dependent PER1 gene transcription in human LNCAP cells by RT-PCR preincubated for 10 mins before 1 nM synthetic androgen R1881 addition. The class given is functional, cell-based. The essentials:
as §2

Assay [19] has as its system LNCaP. In words: Growth inhibition of human LNCAP cells by MTS assay. The class given is functional. A general note: Tetrazolium assays rely on reduction of a dye to a coloured formazan, in cell work by metabolically active cells.
Assay [20] concerns LNCaP. In words: Inhibition of androgen dependent GREB1 gene transcription in human LNCAP cells by RT-PCR preincubated for 10 mins before 1 nM synthetic androgen R1881 addition. The class given is functional, cell-based. In short, it runs like this: as §2
For assay [21], the system named is LNCaP. In words: Inhibition of androgen dependent MAK gene transcription in human LNCAP cells by RT-PCR preincubated for 10 mins before 1 nM synthetic androgen R1881 addition. Format: functional, cell-based. In short, it runs like this:
as §2

In assay [22] the test system is LNCaP. In words: Inhibition of androgen dependent TMPRSS2 gene transcription in human LNCAP cells by RT-PCR preincubated for 10 mins before 1 nM synthetic androgen R1881 addition. Format: functional, cell-based. The essentials: as §2
Assay [23] deals with LNCaP. In words: Inhibition of androgen-independent GAPDH gene transcription in human LNCAP cells by RT-PCR preincubated for 10 mins before 1 nM synthetic androgen R1881 addition. The class given is functional, cell-based. In short, it runs like this:
as §2

Active and inactive are the calls of the source. The calls are words filed in the database; no cut-off is given here.

Consider `COc1ccc(CNS(=O)(=O)c2ccc(N)cc2)cc1`, for which the inhibition came to 12% in [1] and 19% in [2].
As for `O=S(=O)(NCCc1ccccc1)c1ccc(NS(=O)(=O)c2ccc(Cl)cc2)cc1`, the IC50 in assay [3] came to 5 µM. For the same compound, the inhibition result in assay [4] was “inactive”. In [5], this compound returned an inhibition of 58%.
Consider `Nc1ccc(S(=O)(=O)NCCc2ccc(O)cc2)cc1`, for which the inhibition stood at 30% in [1] and 37% in assay [2].
`CCC(=O)Nc1ccc(S(=O)(=O)c2ccc(N)cc2)cc1`: the inhibition came out at 23.5% in [1] and 70.6% in [2].
In the case of `O=C(Nc1ccc(S(=O)(=O)NCCc2ccccc2)cc1)c1ccccc1`, the inhibition in [1] came out at 15%; in assay [2] it was 20%.
On to `O=S(=O)(NCCc1ccccc1)c1ccc(Cl)cc1`, for which the inhibition in assay [2] was less than 5%.
`O=C(Nc1ccc(S(=O)(=O)NCCc2ccccc2)cc1)c1ccc(Cl)c(Cl)c1`: the inhibition entry in the assay on LNCaP [6] is “Active”. This compound also showed a GI50 in assay [7] of 52.2 µM. In assay [5], this compound returned an inhibition of 37%.
Consider `Nc1ccc(C(=O)Nc2ccc(S(=O)(=O)NCCc3ccccc3)cc2)cc1`, for which the inhibition in [1] and in [2] was 40% each time.
As for `Nc1ccc(C(=O)NCc2ccccc2)cc1`, in assay [2], the inhibition amounted to 47%.
Turning to `O=C(Cc1ccccc1)Nc1ccc(S(=O)(=O)c2ccc(NC(=O)Cc3ccccc3)cc2)cc1`, the inhibition in assay [5] came out at 31%.
Regarding `Nc1ccc(S(=O)(=O)c2ccc(NC(=O)NCc3ccccc3)cc2)cc1`, the inhibition in assay [1] was less than 5%; in assay [2], 13.6%.
Turning to `CC(NC(=O)c1ccc(N)cc1)c1ccccc1` (configuration not stated), the inhibition in [2] came out at 34%.
On to `Nc1ccc(S(=O)(=O)NCc2ccc(Cl)cc2)cc1`, for which the inhibition in assay [2] was less than 5%.
Regarding `Nc1ccc(S(=O)(=O)NCCc2ccc(Cl)cc2)cc1`, the inhibition in [2] is less than 5%.
For the compound `O=C(Cc1ccccc1)Nc1ccc(S(=O)(=O)NCCc2ccccc2)cc1`, the values for the inhibition in assay [1] and in [2] were less than 5% and 10%, respectively.
`Nc1ccc(S(=O)(=O)NCc2ccccc2)cc1`: the inhibition was 22% in assay [1] and 28% in assay [2].
Turning to `CCC(=O)Nc1ccc(S(=O)(=O)c2ccc(NC(=O)CC)cc2)cc1`, the inhibition in assay [2] was less than 5%.
For `Nc1ccc(S(=O)(=O)c2ccc(NC(=O)Cc3ccccc3)cc2)cc1`, the inhibition in assay [1] was 35.3%; in assay [2], 41.2%; in assay [5], less than 5%.
As for `CC(NS(=O)(=O)c1ccc(N)cc1)c1ccccc1` (configuration not stated), the inhibition in [1] was found to be 28%; in [2] it was 40%.
`O=C(CCl)Nc1ccc(S(=O)(=O)c2ccc(NC(=O)CCl)cc2)cc1`: the inhibition result in the assay on LNCaP [8], in the assay with LNCaP [9], with LNCaP [10], with LNCaP [11], in the assay with LNCaP [12] and in the assay with LNCaP [13] was “Active” each time. The inhibition entry in the assay with LNCaP [14], in the assay on LNCaP [17], in the assay on LNCaP [18], in the assay on LNCaP [20], in the assay with LNCaP [21] and with LNCaP [22] was “Active” in each case. For the same compound, in [3], the IC50 came out at 1.5 µM. In addition, the inhibition result (with LNCaP [15]; in the assay on LNCaP [16]; in assay [4]; in the assay on LNCaP [23]) was “inactive” throughout. Moreover, the concentration for 50% growth inhibition (GI50) in [7] was 1.97 µM; with LNCaP [19], 4.49 µM. In [5], the inhibition is less than 5%.
In the case of `Nc1ccc(S(=O)(=O)NCc2ccccn2)cc1`, the IC50 in assay [3] came out at 70.7 µM. In assay [5], this compound returned an inhibition of 14%.
Take `CCCC(=O)Nc1ccc(S(=O)(=O)c2ccc(NC(=O)CCC)cc2)cc1`: the inhibition in assay [1] was found to be 14.7%; in assay [2], 44.1%.
Regarding `O=C(Nc1ccc(S(=O)(=O)NCCc2ccccc2)cc1)c1ccc(-c2ccccc2)cc1`, the inhibition in [1] was 39%; in assay [2], 42%.
With `O=C(Nc1ccc(S(=O)(=O)NCCc2ccccc2)cc1)c1ccc(Br)cc1`, the inhibition in assay [1] amounted to 23%; in assay [2] it was 41%.

One may read the inhibition as the change of the read-out against control, counted positive when it falls. As usually defined, the IC50 is the concentration at which inhibition is half-maximal. A word on the GI50: it is the concentration giving 50% growth inhibition. Read a low GI50 as greater sensitivity of the cells.

These data come from ChEMBL document CHEMBL1795306, “Acyl derivatives of p-aminosulfonamides and dapsone as new inhibitors of the arginine methyltransferase hPRMT1” (Bioorg Med Chem, 2011).
